Experimental data as given in ChEMBL document CHEMBL2417416, “Total synthesis and full histone deacetylase inhibitory profiling of Azumamides A-E as well as β²- epi-Azumamide E and β³-epi-Azumamide E” (J Med Chem, 2013).

Columns and labels:
[1] = molecular target: T1, Polyamine deacetylase HDAC10 (Homo sapiens) (UniProt Q969S8); experiment: Inhibition of recombinant human HDAC10 enzyme using tetrapeptide Ac-ArgThr-Lys(Ac)Lys(Ac)-AMC as substrate at 50 uM after 15 to 30 mins
T1 sequence (whole entry): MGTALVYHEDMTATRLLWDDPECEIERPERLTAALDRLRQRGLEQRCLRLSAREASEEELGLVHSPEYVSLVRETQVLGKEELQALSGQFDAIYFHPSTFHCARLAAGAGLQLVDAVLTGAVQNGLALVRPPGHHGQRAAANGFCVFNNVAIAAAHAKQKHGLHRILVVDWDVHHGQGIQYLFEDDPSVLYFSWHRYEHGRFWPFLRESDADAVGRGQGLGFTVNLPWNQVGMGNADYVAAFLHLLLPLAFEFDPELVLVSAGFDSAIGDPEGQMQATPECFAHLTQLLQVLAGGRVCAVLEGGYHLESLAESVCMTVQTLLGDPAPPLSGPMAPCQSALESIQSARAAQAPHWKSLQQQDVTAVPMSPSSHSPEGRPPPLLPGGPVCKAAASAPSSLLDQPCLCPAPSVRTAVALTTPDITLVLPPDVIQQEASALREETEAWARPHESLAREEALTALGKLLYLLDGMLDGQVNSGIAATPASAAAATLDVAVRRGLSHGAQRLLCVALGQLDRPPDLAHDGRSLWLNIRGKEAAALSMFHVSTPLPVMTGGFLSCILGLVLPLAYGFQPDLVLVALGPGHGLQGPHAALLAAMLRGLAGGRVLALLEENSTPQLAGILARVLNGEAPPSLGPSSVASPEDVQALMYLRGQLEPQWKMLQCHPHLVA
Method in brief: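 Recombinant human HDAC10 (500 ng/well) was screened at 50 μM compound, with 100 μM of the Lys(Ac)-Lys(Ac)-AMC tetrapeptide substrate, in Tris-HCl pH 8.0 buffer with NaCl, KCl, MgCl2 and 0.5 mg/mL BSA. Plates were incubated 30 min at 37 °C, then developed with trypsin (0.4 mg/mL) for 15–30 min at room temperature and read at ex 360/em 460 nm. There were at least two assays in duplicate.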

[2] = molecular target: T2, Histone deacetylase 11 (Homo sapiens) (UniProt Q96DB2); experiment: Inhibition of recombinant human HDAC11 enzyme using Ac-LeuGlyLys(Ac)-AMC as substrate at 50 uM after 15 to 30 mins
T2 sequence (whole entry): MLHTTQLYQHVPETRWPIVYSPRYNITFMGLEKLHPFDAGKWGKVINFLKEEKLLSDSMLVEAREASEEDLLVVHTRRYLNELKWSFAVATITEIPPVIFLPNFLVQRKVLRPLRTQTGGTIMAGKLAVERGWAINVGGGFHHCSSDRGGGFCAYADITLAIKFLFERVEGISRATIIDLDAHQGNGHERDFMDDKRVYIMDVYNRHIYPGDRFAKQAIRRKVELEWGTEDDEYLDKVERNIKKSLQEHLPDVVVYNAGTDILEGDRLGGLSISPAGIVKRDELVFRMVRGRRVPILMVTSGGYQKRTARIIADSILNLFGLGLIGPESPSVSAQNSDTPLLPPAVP
Method in brief: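 HDAC11 (500 ng/well) was tested at a single 50 μM peptide concentration with 80 μM Ac-Leu-Gly-Lys(Ac)-AMC in Tris-HCl pH 8.0 buffer containing BSA, for 30 min at 37 °C. Trypsin development (0.4 mg/mL, 15–30 min, room temperature) released AMC, read at ex 360/em 460 nm. […] There were at least two assays in duplicate.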

[3] = molecular target: T3, Protein deacetylase HDAC6 (Homo sapiens) (UniProt Q9UBN7); experiment: Inhibition of recombinant human HDAC6 enzyme using flurogenic Ac-LeuGlyLys (Ac)-AMC as substrate at 50 uM after 15 to 30 mins
T3 sequence (whole entry): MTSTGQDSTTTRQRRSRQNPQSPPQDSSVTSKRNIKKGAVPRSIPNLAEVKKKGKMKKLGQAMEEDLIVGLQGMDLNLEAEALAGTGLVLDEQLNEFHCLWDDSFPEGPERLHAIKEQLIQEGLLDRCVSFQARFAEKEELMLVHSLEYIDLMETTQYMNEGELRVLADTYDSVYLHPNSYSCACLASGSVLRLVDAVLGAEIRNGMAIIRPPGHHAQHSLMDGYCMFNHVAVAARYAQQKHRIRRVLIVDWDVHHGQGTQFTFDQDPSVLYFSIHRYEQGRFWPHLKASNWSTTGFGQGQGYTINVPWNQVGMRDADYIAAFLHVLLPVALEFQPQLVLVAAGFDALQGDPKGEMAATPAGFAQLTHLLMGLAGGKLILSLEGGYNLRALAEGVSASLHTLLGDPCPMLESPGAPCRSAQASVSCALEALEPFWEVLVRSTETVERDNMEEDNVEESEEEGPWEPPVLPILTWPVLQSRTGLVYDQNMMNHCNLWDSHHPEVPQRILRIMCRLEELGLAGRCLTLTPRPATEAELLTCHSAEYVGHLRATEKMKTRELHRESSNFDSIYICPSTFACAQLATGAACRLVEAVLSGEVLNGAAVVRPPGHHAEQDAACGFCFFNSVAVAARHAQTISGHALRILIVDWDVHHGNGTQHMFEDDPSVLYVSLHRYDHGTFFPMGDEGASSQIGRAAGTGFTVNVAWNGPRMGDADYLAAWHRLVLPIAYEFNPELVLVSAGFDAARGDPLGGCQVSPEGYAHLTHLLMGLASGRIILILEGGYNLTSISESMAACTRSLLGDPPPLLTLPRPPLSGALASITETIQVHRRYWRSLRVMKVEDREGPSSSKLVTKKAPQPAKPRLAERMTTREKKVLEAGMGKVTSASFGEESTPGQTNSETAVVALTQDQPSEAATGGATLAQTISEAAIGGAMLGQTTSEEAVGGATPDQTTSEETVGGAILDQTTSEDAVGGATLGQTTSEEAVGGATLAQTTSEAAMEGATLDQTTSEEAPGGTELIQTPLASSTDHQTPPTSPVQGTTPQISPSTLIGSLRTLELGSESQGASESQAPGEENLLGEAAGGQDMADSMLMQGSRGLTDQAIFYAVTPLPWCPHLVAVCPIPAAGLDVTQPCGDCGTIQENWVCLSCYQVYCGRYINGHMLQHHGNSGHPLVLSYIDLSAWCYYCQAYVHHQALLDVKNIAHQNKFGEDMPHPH
Method in brief: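 The single-point screen used HDAC6 at 60 ng/well, 50 μM compound and 80 μM Ac-Leu-Gly-Lys(Ac)-AMC in pH 8.0 Tris buffer with 0.5 mg/mL BSA, incubated 30 min at 37 °C. Trypsin (0.4 mg/mL) was added for 15–30 min at room temperature, and fluorescence was read at 360/460 nm. Each result came from two or more assays run in duplicate.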

[4] = molecular target: T4, Histone deacetylase 8 (Homo sapiens) (UniProt Q9BY41); experiment: Inhibition of recombinant human HDAC8 enzyme using Ac-LeuGlyLys (tfa)-AMC as substrate at 50 uM after 15 to 30 mins
T4 sequence (whole entry): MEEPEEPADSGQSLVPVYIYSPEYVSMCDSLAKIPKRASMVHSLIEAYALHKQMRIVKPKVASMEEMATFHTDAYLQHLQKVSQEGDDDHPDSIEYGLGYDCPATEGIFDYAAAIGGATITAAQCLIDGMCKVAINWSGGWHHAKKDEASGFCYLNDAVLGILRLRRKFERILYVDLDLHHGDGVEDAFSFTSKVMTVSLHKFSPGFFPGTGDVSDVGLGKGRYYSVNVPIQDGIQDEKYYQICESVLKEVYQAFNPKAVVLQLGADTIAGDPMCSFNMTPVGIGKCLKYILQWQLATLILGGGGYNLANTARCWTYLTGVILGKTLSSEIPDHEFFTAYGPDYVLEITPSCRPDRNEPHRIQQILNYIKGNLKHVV
Method in brief: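 HDAC8 (5 ng/well) was incubated 30 min at 37 °C with 50 μM compound and 400 μM trifluoroacetylated substrate Ac-Leu-Gly-Lys(Tfa)-AMC in Tris-HCl pH 8.0 buffer with NaCl, KCl, MgCl2 and BSA. Trypsin (0.4 mg/mL) development ran 15–30 min at room temperature, with a 360/460 nm read-out. There were at least two separate duplicate assays.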

[5] = molecular target: Histone deacetylase 3/NCoR1 (Homo sapiens) (UniProt O15379+O75376); settings: 50 uM
Histone deacetylase 11 = molecular target: T5, Histone deacetylase 11 (Homo sapiens, UniProt Q96DB2); experiment: Inhibition of recombinant human HDAC11 enzyme using Ac-LeuGlyLys(Ac)-AMC as substrate after 15 to 30 mins
T5 sequence (Q96DB2 whole entry): T2 sequence (whole entry)

Histone deacetylase 8 = molecular target: T6, Histone deacetylase 8 (Homo sapiens, UniProt Q9BY41); experiment: Inhibition of recombinant human HDAC8 enzyme using Ac-LeuGlyLys (tfa)-AMC as substrate after 15 to 30 mins
T6 sequence (Q9BY41 whole entry): T4 sequence (whole entry)

[6] = molecular target: Histone deacetylase 3/NCoR1 (Homo sapiens, UniProt O15379); experiment: Inhibition of GST-tagged recombinant human HDAC3/NcoR1 enzyme using flurogenic Ac-LeuGlyLys (Ac)-AMC as substrate after 15 to 30 mins; type: protein-complex assay
Histone deacetylase 3/NCoR1, sequence (O15379 whole entry): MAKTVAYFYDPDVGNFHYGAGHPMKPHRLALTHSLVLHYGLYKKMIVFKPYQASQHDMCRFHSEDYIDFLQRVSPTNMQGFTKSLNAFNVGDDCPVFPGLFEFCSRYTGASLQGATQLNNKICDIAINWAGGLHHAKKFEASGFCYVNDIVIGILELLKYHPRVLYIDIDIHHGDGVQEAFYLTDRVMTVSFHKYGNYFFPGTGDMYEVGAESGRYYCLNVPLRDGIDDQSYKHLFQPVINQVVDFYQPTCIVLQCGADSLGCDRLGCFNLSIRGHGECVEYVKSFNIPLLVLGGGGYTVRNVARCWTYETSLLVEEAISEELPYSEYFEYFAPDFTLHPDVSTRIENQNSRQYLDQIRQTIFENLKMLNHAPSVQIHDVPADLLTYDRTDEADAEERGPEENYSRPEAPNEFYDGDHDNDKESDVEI
Histone deacetylase 3/NCoR1, sequence (O75376 whole entry, further chain): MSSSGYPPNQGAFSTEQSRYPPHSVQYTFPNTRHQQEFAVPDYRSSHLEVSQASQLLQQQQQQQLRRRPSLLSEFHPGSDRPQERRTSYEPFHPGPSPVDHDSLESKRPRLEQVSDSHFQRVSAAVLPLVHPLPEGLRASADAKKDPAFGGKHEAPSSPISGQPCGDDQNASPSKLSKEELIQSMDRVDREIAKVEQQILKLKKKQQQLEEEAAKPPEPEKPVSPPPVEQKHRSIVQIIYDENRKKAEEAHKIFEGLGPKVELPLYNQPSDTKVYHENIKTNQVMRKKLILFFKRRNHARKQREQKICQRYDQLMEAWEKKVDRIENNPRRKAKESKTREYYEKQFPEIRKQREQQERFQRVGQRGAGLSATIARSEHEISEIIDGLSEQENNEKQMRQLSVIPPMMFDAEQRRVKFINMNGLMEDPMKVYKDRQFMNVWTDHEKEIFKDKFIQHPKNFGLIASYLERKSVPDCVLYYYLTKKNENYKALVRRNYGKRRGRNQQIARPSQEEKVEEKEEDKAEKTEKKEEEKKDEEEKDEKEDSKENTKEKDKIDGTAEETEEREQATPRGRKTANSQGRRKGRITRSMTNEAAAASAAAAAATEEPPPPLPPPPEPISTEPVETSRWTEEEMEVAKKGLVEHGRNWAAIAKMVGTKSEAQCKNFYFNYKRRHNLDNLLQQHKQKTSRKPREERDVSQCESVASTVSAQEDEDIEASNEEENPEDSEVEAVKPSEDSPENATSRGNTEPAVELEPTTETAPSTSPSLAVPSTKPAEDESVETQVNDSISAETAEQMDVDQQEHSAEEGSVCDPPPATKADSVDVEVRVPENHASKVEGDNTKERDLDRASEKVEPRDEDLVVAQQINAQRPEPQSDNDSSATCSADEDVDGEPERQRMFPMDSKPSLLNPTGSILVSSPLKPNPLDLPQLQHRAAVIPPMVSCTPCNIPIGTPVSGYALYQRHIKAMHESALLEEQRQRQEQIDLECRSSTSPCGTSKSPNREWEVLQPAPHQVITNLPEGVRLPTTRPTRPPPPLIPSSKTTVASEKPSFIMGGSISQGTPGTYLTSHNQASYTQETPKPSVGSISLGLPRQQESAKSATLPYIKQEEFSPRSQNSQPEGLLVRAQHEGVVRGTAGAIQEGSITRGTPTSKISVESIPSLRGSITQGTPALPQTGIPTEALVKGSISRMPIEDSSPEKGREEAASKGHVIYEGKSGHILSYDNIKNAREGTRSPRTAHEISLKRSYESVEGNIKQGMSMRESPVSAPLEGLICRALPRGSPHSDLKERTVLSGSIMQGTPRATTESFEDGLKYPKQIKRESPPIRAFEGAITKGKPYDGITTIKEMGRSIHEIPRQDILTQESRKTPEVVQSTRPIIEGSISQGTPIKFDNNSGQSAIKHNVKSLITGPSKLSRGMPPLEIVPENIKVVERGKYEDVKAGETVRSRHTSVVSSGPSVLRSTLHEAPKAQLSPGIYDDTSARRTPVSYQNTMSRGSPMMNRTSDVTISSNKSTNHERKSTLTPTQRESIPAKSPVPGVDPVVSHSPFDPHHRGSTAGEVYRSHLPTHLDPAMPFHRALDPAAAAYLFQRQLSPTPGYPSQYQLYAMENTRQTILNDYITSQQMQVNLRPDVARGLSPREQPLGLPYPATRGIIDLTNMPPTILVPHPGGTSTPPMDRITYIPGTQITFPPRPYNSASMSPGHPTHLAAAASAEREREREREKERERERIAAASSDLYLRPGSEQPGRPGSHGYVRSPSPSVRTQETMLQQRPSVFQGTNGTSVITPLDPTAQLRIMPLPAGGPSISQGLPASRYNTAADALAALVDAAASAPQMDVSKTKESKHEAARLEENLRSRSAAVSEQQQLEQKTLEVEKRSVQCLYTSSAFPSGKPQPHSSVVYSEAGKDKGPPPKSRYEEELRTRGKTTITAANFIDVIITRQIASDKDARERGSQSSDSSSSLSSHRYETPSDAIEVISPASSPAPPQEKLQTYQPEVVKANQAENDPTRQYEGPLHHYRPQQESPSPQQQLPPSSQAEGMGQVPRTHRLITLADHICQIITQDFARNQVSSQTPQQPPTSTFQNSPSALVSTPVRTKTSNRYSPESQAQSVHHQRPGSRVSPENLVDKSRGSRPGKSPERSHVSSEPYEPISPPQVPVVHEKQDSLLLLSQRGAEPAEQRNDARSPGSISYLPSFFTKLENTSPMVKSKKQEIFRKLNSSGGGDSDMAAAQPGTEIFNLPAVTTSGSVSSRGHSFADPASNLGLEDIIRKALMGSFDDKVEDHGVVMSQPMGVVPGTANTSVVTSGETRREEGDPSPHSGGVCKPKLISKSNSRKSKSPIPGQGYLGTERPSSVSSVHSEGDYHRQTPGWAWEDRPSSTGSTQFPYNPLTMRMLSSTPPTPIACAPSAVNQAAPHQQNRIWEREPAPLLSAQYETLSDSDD

Histone deacetylase 2 = Histone deacetylase 2 (Homo sapiens, UniProt Q92769); experiment: Inhibition of recombinant human HDAC2 enzyme using flurogenic Ac-LeuGlyLys (Ac)-AMC as substrate after 15 to 30 mins
Histone deacetylase 2, sequence (Q92769 whole entry): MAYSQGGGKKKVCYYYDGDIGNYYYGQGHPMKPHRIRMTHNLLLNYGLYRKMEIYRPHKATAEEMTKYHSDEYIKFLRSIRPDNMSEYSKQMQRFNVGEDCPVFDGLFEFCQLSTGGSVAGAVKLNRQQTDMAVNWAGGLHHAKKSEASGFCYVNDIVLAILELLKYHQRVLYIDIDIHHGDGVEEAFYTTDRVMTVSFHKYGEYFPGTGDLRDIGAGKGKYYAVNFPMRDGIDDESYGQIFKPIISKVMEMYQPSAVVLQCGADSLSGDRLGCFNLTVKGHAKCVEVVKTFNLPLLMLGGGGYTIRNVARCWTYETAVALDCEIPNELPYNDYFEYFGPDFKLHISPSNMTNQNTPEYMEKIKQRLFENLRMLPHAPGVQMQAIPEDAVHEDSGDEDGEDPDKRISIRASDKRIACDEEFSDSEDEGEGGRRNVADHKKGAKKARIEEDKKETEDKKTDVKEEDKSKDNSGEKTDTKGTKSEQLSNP

Histone deacetylase 1 = Histone deacetylase 1 (Homo sapiens, UniProt Q13547); experiment: Inhibition of recombinant human HDAC1 enzyme using flurogenic Ac-LeuGlyLys (Ac)-AMC as substrate after 15 to 30 mins
Histone deacetylase 1, sequence (Q13547 whole entry): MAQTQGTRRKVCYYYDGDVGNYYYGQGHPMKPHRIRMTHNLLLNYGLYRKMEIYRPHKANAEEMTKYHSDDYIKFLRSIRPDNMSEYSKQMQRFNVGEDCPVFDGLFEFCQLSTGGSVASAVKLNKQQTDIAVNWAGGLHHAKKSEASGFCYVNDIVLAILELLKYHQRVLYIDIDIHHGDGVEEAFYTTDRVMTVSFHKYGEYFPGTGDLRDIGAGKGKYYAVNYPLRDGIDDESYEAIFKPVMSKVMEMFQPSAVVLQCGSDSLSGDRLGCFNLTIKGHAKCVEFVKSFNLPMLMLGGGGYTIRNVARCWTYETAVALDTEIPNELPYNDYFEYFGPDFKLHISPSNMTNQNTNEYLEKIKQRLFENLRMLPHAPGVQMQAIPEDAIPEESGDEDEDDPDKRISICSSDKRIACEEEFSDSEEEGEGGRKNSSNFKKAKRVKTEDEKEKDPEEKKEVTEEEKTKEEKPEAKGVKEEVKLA

[7] = molecular target: T7, Polyamine deacetylase HDAC10 (Homo sapiens, UniProt Q969S8); experiment: Inhibition of recombinant human HDAC10 enzyme using tetrapeptide Ac-ArgThr-Lys(Ac)Lys(Ac)-AMC as substrate after 15 to 30 mins
T7 sequence (Q969S8 whole entry): T1 sequence (whole entry)

[8] = molecular target: T8, Protein deacetylase HDAC6 (Homo sapiens, UniProt Q9UBN7); experiment: Inhibition of recombinant human HDAC6 enzyme using flurogenic Ac-LeuGlyLys (Ac)-AMC as substrate after 15 to 30 mins
T8 sequence (Q9UBN7 whole entry): T3 sequence (whole entry)

## CC(C)[C@H]1NC(=O)[C@@H](C)[C@H](C/C=C\CCC(=O)O)NC(=O)[C@@H](Cc2ccccc2)NC(=O)[C@@H](C)NC1=O
[1]
  inhibition: < 50%
[2]
  inhibition: < 50%
[3]
  inhibition: < 50%
[4]
  inhibition: < 50%
[5]
  inhibition: < 50%

## CC(C)[C@H]1NC(=O)[C@H](C)[C@@H](C/C=C\CCC(=O)O)NC(=O)[C@@H](Cc2ccccc2)NC(=O)[C@@H](C)NC1=O
[1]
  inhibition: < 50%
[2]
  inhibition: < 50%
[3]
  inhibition: < 50%
[4]
  inhibition: < 50%
[5]
  inhibition: < 50%

## CC(C)[C@H]1NC(=O)[C@@H](C)[C@@H](C/C=C\CCC(N)=O)NC(=O)[C@@H](Cc2ccccc2)NC(=O)[C@@H](C)NC1=O [AZUMAMIDE A]
[1]
  inhibition: < 50%
[3]
  inhibition: < 50%
Histone deacetylase 11
  Ki: > 5 µM
Histone deacetylase 8
  Ki: > 5 µM
[6]
  Ki: 3.2 µM
Histone deacetylase 2
  Ki: > 5 µM
Histone deacetylase 1
  Ki: > 5000 nM

## CC(C)[C@H]1NC(=O)[C@@H](C)[C@@H](C/C=C\CCC(N)=O)NC(=O)[C@@H](Cc2ccc(O)cc2)NC(=O)[C@@H](C)NC1=O [AZUMAMIDE B]
[1]
  inhibition: < 50%
[3]
  inhibition: < 50%
[4]
  inhibition: < 50%
Histone deacetylase 11
  Ki: > 5 µM
[6]
  Ki: 3 µM
Histone deacetylase 2
  Ki: 3 µM
Histone deacetylase 1
  Ki: 5000 nM

## CC(C)[C@H]1NC(=O)[C@@H](C)[C@@H](C/C=C\CCC(=O)O)NC(=O)[C@@H](Cc2ccc(O)cc2)NC(=O)[C@@H](C)NC1=O [AZUMAMIDE C]
Histone deacetylase 11
  Ki: 0.035 µM
[7]
  Ki: 0.01 µM
[8]
  Ki: 2 µM
Histone deacetylase 8
  Ki: > 5 µM
[6]
  Ki: 0.014 µM
Histone deacetylase 2
  Ki: 0.04 µM
Histone deacetylase 1
  Ki: 32 nM

## C[C@@H]1C(=O)N[C@H](C)C(=O)N[C@H](C)C(=O)N[C@H](Cc2ccccc2)C(=O)N[C@@H]1C/C=C\CCC(N)=O [AZUMAMIDE D]
[1]
  inhibition: < 50%
[3]
  inhibition: < 50%
[4]
  inhibition: < 50%
Histone deacetylase 11
  Ki: > 5 µM
[6]
  Ki: 3.7 µM
Histone deacetylase 2
  Ki: > 5 µM
Histone deacetylase 1
  Ki: > 5000 nM

## CC(C)[C@H]1NC(=O)[C@@H](C)[C@@H](C/C=C\CCC(=O)O)NC(=O)[C@@H](Cc2ccccc2)NC(=O)[C@@H](C)NC1=O [AZUMAMIDE E]
Histone deacetylase 11
  Ki: 0.06 µM
[7]
  Ki: 0.02 µM
[8]
  Ki: > 5 µM
Histone deacetylase 8
  Ki: 4.4 µM
[6]
  Ki: 0.025 µM

## C/C=C1\NC(=O)[C@H]2CSSCC/C=C/[C@H](CC(=O)N[C@H](C(C)C)C(=O)N2)OC(=O)[C@H](C(C)C)NC1=O [ROMIDEPSIN]
Histone deacetylase 1
  Ki: 0.002 nM
